Screening data deposited in PubChem BioAssay by The Scripps Research Institute Molecular Screening Center.
mABHD4 FP: ABHD4 inhibitors, primary screen, biochemical, fluorescence polarization, mouse; actives 0.54% (n = 370,000); (Lyso)-N-acylphosphatidylethanolamine lipase (Mus musculus), Q8VD66; inhibition, % at 8.92 µM; purified mABHD4, FP-Rh probe fluorescence polarization;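 active means inhibition exceeding the mean over every tested compound plus 3 SD, cut at about 30% in these data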;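 further: 0% = plate median of compound wells and 100% = S159A mutant with DMSO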
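System: mouse ABHD4 enzyme, wild type / Medium: HEPES pH 7.0, NaCl, Pluronic buffer / Reagent: FP-Rh activity-based fluorescent probe / Control set: S159A mutant high control, sample median low control / Detection: fluorescence polarization with parallel and perpendicular emission, 525/598 nm / Schedule: 45 min + 60 min at 25 °C / Compound dosing: 8.92 µM, single dose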
PME-1 inh: PME-1 inhibitors via competitive probe labeling, primary screen, biochemical, fluorescence polarization, FP-Rh probe, HTS; actives 0.53% (n = 320,000); inhibition, % at 5.9 µM; recombinant PME-1; Protein phosphatase methylesterase 1 (Homo sapiens), Q9Y570;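 active means inhibition above the campaign mean of all compounds plus 3 SD, cut at about 26% in these data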;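 further: competitive labeling of PME-1 active site by serine hydrolase directed probe; 0% = PME-1 with DMSO and 100% = wells lacking PME-1 enzyme; inhibitors block probe labeling so polarization falls and inhibition rises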
Target sequence (Q9Y570 whole entry, looked up): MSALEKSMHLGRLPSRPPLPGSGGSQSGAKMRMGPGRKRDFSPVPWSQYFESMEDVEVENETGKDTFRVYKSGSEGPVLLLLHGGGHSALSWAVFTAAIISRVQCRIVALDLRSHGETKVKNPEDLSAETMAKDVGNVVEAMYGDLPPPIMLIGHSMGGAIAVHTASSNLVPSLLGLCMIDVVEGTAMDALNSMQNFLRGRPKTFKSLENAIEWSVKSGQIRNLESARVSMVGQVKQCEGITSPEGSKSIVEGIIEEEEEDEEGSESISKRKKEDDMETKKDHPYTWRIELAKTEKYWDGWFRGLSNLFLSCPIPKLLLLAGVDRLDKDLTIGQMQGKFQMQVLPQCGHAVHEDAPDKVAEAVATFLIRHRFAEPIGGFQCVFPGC
HTRA1 inh: HTRA1 serine protease inhibitors, primary screen, biochemical, fluorescence polarization, HTS | Q92743 | recombinant HTRA1, FP-rhodamine activity-based probe | inhibition, % at 5.96 µM | actives 0.5% (n = 340,000) | AID 504803, 2011; in the data active means inhibition above about 36%;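 further: 0% = enzyme with DMSO and 100% = wells lacking enzyme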
Fam108B counter: mouse Fam108B serine hydrolase inhibitors, primary screen, counter-screen for RBBP9 inhibitor project, biochemical, fluorescence polarization. recombinant Fam108B, FP-Rh probe fluorescence polarization. AID 1947, 2009. inhibition, % at 9.51 µM. actives 0.33% (n = 300,000);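 active means inhibition above the screen mean inhibition plus 3 SD, computed separately per campaign, cut at about 18% in these data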;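 further: inhibitors lower polarization as less probe binds the enzyme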
TCR-CD3 inh: inhibitors of human TCR-CD3 interaction, primary screen, biochemical, fluorescence, TAMRA-labeled TCR probe. T-cell receptor (TCR). inhibition, % at 9.4 µM. actives 0.37% (n = 360,000). AID 651800, 2012; in the data active means inhibition above about 19%;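 further: recombinant mutant TCR 2C K166C tagged with TAMRA read by polarization; 0% = receptor in buffer alone and 100% = receptor with positive control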
SIAE primary: human SIAE inhibitors, primary screen, biochemical, fluorescence polarization, FP-Rh probe, 1536-well HTS; SIAE FP-Rh probe binding; AID 1053197, 2014; inhibition, % at 9.66 µM; actives 0.69% (n = 370,000); Sialate O-acetylesterase (Homo sapiens), Q9HAT2;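 active means inhibition above a cutoff: mean of compounds within the control limits plus 3 SD of those, cut at about 17% in these data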;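 further: 0% = plate median of compound wells and 100% = probe without SIAE protein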
The depositor's hits bear a star; nt = no result given. An excerpt weighted towards active compounds, which were near 1.8% of everything screened.

SMILES	mABHD4 FP	PME-1 inh	HTRA1 inh	Fam108B counter	TCR-CD3 inh	SIAE primary
CCN(CC)S(=O)(=O)c1ccc(C)c(NC(=O)COC(=O)c2ccc(C)c(S(=O)(=O)N3CCOCC3)c2)c1	-8	51*	-11	-6	1	-4
NC(=O)c1ncn([C@@H]2O[C@H](C(=O)N[C@H](Cc3c[nH]c4ccccc34)C(=O)O)[C@@H](O)[C@H]2O)n1	6	nt	nt	nt	2	4
CCCc1ccc(-c2cc(NC(=O)Cc3c(C)[nH]c4ccccc34)ccc2N(C)c2cccnc2)cc1	37*	nt	nt	nt	-3	8
C#CCNC(=O)C[C@H]1C[C@@]2(C(=O)OC)C(=C[C@H](C(C)C)O[C@@H]2C2CC2)N(CCC2=CCCCC2)C1=O	-3	nt	nt	nt	nt	7
Cc1ncoc1C(=O)N1CCCC(N2CCN(c3cccc(C(F)(F)F)c3)CC2)C1 (configuration not stated)	-11	2	4	-2	-8	6
O=C(N/N=C/c1sc(N2CCOCC2)nc1-c1ccccc1)c1ccccc1O	13	51*	25	15	-11	12
Cc1ccc(Nc2nnc(SC/C(O)=C(\C#N)c3nc4ccccc4[nH]3)s2)c(C)c1	-3	64*	4	18	-3	0
O=Cc1ccc(-c2nc3ccccc3s2)o1	-6	-1	-17	2	8	-6
Cc1c(Cl)cccc1Nc1nc(N)nc(CSc2nc3ccccc3s2)n1	-30	33*	-53	-10	0	-11
CC(=O)c1ccc(C(=O)Nc2nnc(-c3ccc(Cl)cc3)o2)cc1	-4	6	-2	2	-11	-2
Oc1oc(-c2ccccc2)nc1C=Nc1ccccc1	7	7	0	1	8	0
CCC[C@H]1[C@@H](NCc2cccs2)CC[C@@]23CCCN2C(=O)CCC[C@@H]13	0	nt	nt	nt	nt	5
C/C(=N\NC(=O)c1ccc(Br)cc1)C1C(=O)c2ccccc2C1=O	36*	10	40*	16	27*	0
CCCN(CCC)CCCNC(=O)c1cn(CC)c2ccc(S(=O)(=O)N(C)C3CCCCC3)cc2c1=O	0	49*	-4	4	-4	11
Cc1cc2c(=Cc3ccc(N(C)C)cc3)c3ccccc3n2[n+]1C	-101	nt	-20	nt	-30	-74
Cc1ccc(S(=O)(=O)c2nnn3c2nc(N2CCOCC2)c2ccccc23)c(C)c1	4	27*	-6	2	-4	-3
O=C(OC12CCCN(C1)/C(=C/c1ccc(Cl)cc1)C2)c1cccc(F)c1 (configuration not stated)	-3	nt	nt	nt	nt	-4
Cc1cccc(C(=O)Nc2nc3ncccn3c2-c2ccc(F)c(F)c2)c1	-3	nt	nt	nt	nt	0
Cn1nc(C(=O)NCC(=O)Nc2ccc(F)c(F)c2)ccc1=O	11	nt	7	nt	1	-1
O=C(N/N=C/c1cccc([N+](=O)[O-])c1)c1c[nH]c2ccccc12	-4	0	-17	4	-2	-4
Nc1[nH]n(-c2ccccc2)c(=O)c1N=Nc1ccc2c(c1)OCO2	20	33*	17	18	-13	6
COc1ccc(/C=C/c2c(-c3ccc(OC)cc3)oc3cccnc23)cc1	2	27*	-25	1	-1	2
COc1ccc(-c2cc(-c3nc4ccccn4c3NCc3ccccc3)ccc2OC)cc1	17	nt	-2	nt	5	21*
C/C(CC(=O)Nc1cc(C)ccn1)=N\NC(=O)c1cccc(C)c1O	11	-4	33	1	35*	4
O=C(O)c1ccc(N=N/C(=N\Nc2ccc(C(=O)O)cc2)c2ccccc2)cc1	25	1	10	6	10	-10
SMILES	mABHD4 FP	PME-1 inh	HTRA1 inh	Fam108B counter	TCR-CD3 inh	SIAE primary
N#C/C(=C\c1ccc(-c2ccccc2[N+](=O)[O-])o1)C(=O)Nc1nc(-c2cccs2)cs1	13	29*	2	6	-3	13
Oc1c(Cl)cc(Cl)cc1CNc1nc2ccccc2[nH]1	13	25	0	8	1	15
CSc1ccccc1C(=O)NCCCn1ccnc1	-7	144*	-3	-1	-3	-2
COc1ccc2[nH]c(=O)c(-c3noc(-c4ccccc4)n3)cc2c1	-10	49*	-10	-1	-2	-25
CC(=O)Nc1ccc(NC(=O)C(C)OC(=O)c2ccccc2NS(=O)(=O)c2cccs2)cc1 (configuration not stated)	-3	0	-14	4	-4	-1
COc1ccc(NC(=O)c2c[nH]n3c(=O)cc(C4CCN(C(=O)OC(C)(C)C)CC4)nc23)cc1Cl	-2	33*	8	5	0	6
O=C(COc1coc(CN2CCN(c3ccccc3)CC2)cc1=O)Nc1ccccc1	8	-1	2	2	0	13
CCN(CC)C(=O)CC[C@H]1CC[C@]2(CCCN(Cc3ccc(OC)cc3)C2)O1	0	nt	nt	nt	nt	-1
Cc1cccc(-n2c(O)c(C=Nc3ccccc3O)c3ccccc3c2=O)n1	3	-6	2	-3	40*	-3
CN(CCO)c1cccc2c1S(=O)(=O)N(Cc1cn(Cc3ccccc3C(F)(F)F)nn1)Cc1ccccc1O2	-3	nt	nt	nt	nt	7
COC(=O)[C@]12C[C@H](CC(=O)N3CCC(c4ccccc4)CC3)C(=O)N(Cc3ccco3)C1=C[C@H](COCc1ccccc1)O[C@@H]2C	-5	nt	nt	nt	nt	-5
COc1cc(C2Nc3c(F)cccc3C3C=CCC32)cc(Br)c1OC (configuration not stated)	5	1	-4	5	1	4
CCc1ccc(-c2cc(C(=O)N/N=C/c3c[nH]c4ccccc34)[nH]n2)cc1	-1	40*	-17	2	-9	-4
CCn1c2ccccc2c2cc(NC(=O)CSc3nnc(-c4cccc(Cl)c4)o3)ccc21	-4	0	-7	6	-4	27*
O=C(CCc1ccccc1)N[C@H]1[C@@H](OC(=O)c2cnccn2)CCC[C@]12C(=O)N(Cc1ccccc1)c1ccccc12	0	nt	nt	nt	nt	-7
O=C(CNc1ccc(F)cc1)N/N=C/c1c(O)ccc2ccccc12	18	37*	32	9	8	15
O=c1[nH]c(C2CCN(S(=O)(=O)c3ccc(F)cc3)CC2)nc2c1nnn2Cc1ccc2c(c1)OCCO2	-38	32*	-45	-8	-11	-26
CN(C)c1ccc(N2C(=O)CC(Nc3ccc(N4CCOCC4)cc3)C2=O)cc1 (configuration not stated)	21	-5	6	3	-7	11
O=C(O)c1cccc(-n2c(/C=C/c3ccc([N+](=O)[O-])cc3)nc3ccccc3c2=O)c1	4	30*	-3	1	-5	-7
